Active and inactive are the calls of the source. The rule behind the calls is not given here.
Columns and labels:
[1] = biological target: Acetylcholinesterase (Electrophorus electricus) (UniProt O42275); assay: Inhibition of electric eel AChE at 100 uM using acetylthiocholine iodide as substrate by Ellman's method
Cholinesterase [2] = biological target: T1, Cholinesterase (Equus caballus, UniProt P81908); assay: Inhibition of equine BChE using S-butyrylthiocholine chloride as substrate by Ellman's method
T1 sequence (P81908 whole entry): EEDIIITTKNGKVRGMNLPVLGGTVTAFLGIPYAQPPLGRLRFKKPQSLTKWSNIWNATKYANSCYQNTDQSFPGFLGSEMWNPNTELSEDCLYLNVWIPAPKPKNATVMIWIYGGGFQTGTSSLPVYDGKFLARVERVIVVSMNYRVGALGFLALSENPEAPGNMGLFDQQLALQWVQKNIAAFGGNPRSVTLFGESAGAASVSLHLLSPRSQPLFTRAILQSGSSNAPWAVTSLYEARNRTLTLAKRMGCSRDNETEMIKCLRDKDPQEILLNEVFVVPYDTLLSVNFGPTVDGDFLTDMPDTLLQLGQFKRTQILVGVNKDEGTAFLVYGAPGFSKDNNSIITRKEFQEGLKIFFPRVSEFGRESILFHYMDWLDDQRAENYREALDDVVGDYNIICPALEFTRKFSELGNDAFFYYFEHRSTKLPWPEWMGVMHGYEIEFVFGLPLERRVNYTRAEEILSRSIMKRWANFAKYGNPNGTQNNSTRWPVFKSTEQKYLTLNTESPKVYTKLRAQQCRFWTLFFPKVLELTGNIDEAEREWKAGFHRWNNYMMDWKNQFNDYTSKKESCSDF
Procedure, shortened: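 IC50 values are the mean ± SD of three independent experiments.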

[3] = biological target: Cholinesterase (Equus caballus) (UniProt P81908); assay: Inhibition of equine BChE at 100 uM using S-butyrylthiocholine chloride as substrate by Ellman's method
Cholinesterase (Equus caballus), sequence (P81908 whole entry): as above

[4] = Antioxidant activity assessed as ABTS free radical scavenging activity after 1 min by spectrophotometry
[5] = Antioxidant activity assessed as ABTS free radical scavenging activity at 100 uM after 1 min by spectrophotometry
[6] = Cytotoxicity against mouse NSC-34 cells assessed as cell viability after 48 hrs by MTS assay; format: cell-based; settings: nsc-34, 48 h
Cholinesterase [7] = biological target: T1, Cholinesterase; assay: Mixed-type inhibition of equine BChE using S-butyrylthiocholine chloride as substrate assessed as free enzyme by Lineweaver-Burk reciprocal plot method
Cholinesterase [8] = biological target: T1, Cholinesterase; assay: Mixed-type inhibition of equine BChE using S-butyrylthiocholine chloride as substrate assessed as enzyme-substrate complex by Lineweaver-Burk reciprocal plot method

Acetylcholinesterase (Electrophorus electricus), sequence (O42275 24-633 limits assumed): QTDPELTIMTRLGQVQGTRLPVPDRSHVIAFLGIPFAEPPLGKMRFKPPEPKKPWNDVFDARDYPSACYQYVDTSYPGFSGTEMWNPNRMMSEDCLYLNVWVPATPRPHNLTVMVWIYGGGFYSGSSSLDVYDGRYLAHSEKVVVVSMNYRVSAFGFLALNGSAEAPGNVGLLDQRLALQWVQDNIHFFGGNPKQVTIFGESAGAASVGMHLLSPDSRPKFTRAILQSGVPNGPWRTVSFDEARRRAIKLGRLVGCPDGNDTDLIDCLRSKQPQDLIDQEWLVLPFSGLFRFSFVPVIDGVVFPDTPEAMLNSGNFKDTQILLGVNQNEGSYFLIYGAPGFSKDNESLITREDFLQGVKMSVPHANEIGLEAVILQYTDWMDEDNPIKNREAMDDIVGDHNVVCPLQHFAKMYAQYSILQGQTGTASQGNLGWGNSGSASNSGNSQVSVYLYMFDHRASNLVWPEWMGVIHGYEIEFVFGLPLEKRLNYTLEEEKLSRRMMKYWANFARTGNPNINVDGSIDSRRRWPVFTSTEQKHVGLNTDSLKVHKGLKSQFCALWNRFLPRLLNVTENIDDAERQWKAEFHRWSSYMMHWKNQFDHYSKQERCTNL

Compound | inhibition [1] | IC50 (Cholinesterase [2]) | inhibition [3] | IC50 ([4]; ABTS free radical) | INH [5] | Activity [6] | Ki (Cholinesterase [7]) | IC50 [4] | Ki (Cholinesterase [8])
c1ccc(-c2cc3ccccc3o2)cc1 | inactive | > 100 µM | 6% | – | – | – | – | – | –
Brc1cccc2cc(-c3ccccc3)oc12 | 4% | > 100 µM | 12% | – | – | – | – | – | –
Cc1c(C)c2c(c(C)c1O)CCC(C)(C(=O)O)O2 (stereo unspecified) [TROLOX] | – | – | – | 13 µM | – | – | – | – | –
COc1ccc(-c2cc3ccccc3o2)cc1 | inactive | > 100 µM | inactive | – | – | – | – | – | –
Oc1ccc(-c2cc3cc(Cl)ccc3o2)cc1 | – | > 100 µM | 15% | – | 15% | – | – | – | –
Oc1ccc(-c2cc3cccc(Br)c3o2)cc1 | – | 82.5 µM | 54% | 93.6 µM | 53% | – | – | – | –
COc1ccc(-c2cc3cccc(Cl)c3o2)cc1 | – | > 100 µM | 5% | – | – | – | – | – | –
Oc1ccc(-c2cc3cc(Br)ccc3o2)cc1 | – | > 100 µM | 16.6% | – | 15% | – | – | – | –
Oc1ccc(-c2cc3cccc(Cl)c3o2)cc1 | – | 30.3 µM | 77% | – | 62.4% | Non-toxic | 5 µM | 67.6 µM | 87.4 µM
Cc1cccc2cc(-c3ccc(O)cc3)oc12 | – | 77 µM | 58% | 53.5 µM | 72% | – | – | – | –
Cc1ccc2oc(-c3ccc(O)cc3)cc2c1 | 4.8% | > 100 µM | 19% | – | 31% | – | – | – | –
Oc1ccc(-c2cc3ccccc3o2)cc1 | inactive | > 100 µM | inactive | – | 24% | – | – | – | –

Reference: ChEMBL document CHEMBL3792316, “2-Phenylbenzofuran derivatives as butyrylcholinesterase inhibitors: Synthesis, biological activity and molecular modeling” (Bioorg Med Chem Lett, 2016)
